Results reported in ChEMBL document CHEMBL1156153, “Novel benzofuran-3-one indole inhibitors of PI3 kinase-alpha and the mammalian target of rapamycin: hit to lead studies” (Bioorg Med Chem Lett, 2010).
In brackets after ≈: the same amount, converted by molar mass.

Key:
[1] = molecular target: Phosphatidylinositol 4,5-bisphosphate 3-kinase catalytic subunit alpha isoform (Homo sapiens, UniProt P42336); test: Inhibition of PI3Kalpha
PC-3 = test: Antiproliferative activity against human PC3 cells; format: functional, cell-based
Procedure, shortened: (§1)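 Cell growth density monitored in Caco-2 (epithelial colorectal adenocarcinoma), LoVo (colon carcinoma) and PC3MM2/PC3 (prostate cancer) cultures; IC50 from means of two experiments.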

LoVo = test: Antiproliferative activity against human LoVo cells; format: functional, cell-based; procedure, shortened: as §1
[2] = molecular target: Serine/threonine-protein kinase mTOR (Homo sapiens, UniProt P42345); test: Inhibition of mTOR
Procedure, shortened: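 DELFIA-format mTOR kinase assay monitoring phosphorylation of His6-S6K substrate.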

[3] = molecular target: Phosphatidylinositol 4,5-bisphosphate 3-kinase catalytic subunit gamma isoform (Homo sapiens, UniProt P48736); test: Inhibition of PI3Kgamma
Sequence of Phosphatidylinositol 4,5-bisphosphate 3-kinase catalytic subunit gamma isoform (P48736 whole entry, canonical isoform): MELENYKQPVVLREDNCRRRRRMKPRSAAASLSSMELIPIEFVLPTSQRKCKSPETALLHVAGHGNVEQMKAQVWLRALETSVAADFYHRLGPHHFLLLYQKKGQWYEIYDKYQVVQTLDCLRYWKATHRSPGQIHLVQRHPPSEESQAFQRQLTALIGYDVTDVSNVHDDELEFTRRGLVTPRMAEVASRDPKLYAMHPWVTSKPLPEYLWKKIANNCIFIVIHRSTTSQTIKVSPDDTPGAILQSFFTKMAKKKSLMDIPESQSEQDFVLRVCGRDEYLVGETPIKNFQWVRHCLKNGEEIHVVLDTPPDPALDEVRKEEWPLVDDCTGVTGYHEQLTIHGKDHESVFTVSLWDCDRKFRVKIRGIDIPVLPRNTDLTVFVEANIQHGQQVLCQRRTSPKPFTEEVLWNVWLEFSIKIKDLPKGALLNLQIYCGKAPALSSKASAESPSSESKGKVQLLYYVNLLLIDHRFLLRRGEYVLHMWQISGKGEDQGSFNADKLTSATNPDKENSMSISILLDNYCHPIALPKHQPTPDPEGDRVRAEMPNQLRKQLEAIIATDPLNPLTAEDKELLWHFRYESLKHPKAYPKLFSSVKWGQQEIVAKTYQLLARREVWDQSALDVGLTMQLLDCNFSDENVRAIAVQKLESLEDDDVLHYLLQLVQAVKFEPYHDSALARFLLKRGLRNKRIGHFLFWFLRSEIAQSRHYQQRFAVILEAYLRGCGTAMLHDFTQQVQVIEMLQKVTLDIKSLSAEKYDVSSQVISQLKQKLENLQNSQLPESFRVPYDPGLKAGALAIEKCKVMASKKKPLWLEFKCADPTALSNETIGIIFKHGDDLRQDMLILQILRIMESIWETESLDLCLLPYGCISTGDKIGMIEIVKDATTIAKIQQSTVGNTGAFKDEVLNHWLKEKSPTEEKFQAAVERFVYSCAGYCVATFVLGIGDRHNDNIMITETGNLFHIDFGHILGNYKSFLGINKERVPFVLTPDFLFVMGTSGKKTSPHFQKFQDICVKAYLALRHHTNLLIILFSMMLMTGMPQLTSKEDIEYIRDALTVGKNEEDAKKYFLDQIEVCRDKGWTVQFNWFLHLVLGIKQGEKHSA
Procedure, shortened: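 Fluorescence polarization assays for PI3K-α (p110α) and PI3K-γ (p110γ) monitored PIP3 production.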

Caco-2 = test: Antiproliferative activity against human Caco-2 cells; format: functional, cell-based; procedure, shortened: as §1
[4] = Aqueous solubility at pH 7.4; format: physicochemical
Procedure, shortened: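 Aqueous solubility measured at pH 7.4, reported in µg/mL.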

CYP3A4 = CYP3A4 (Homo sapiens, UniProt P08684); test: Inhibition of CYP3A4 at 3 uM; format: ADME
Sequence of CYP3A4 (P08684 whole entry): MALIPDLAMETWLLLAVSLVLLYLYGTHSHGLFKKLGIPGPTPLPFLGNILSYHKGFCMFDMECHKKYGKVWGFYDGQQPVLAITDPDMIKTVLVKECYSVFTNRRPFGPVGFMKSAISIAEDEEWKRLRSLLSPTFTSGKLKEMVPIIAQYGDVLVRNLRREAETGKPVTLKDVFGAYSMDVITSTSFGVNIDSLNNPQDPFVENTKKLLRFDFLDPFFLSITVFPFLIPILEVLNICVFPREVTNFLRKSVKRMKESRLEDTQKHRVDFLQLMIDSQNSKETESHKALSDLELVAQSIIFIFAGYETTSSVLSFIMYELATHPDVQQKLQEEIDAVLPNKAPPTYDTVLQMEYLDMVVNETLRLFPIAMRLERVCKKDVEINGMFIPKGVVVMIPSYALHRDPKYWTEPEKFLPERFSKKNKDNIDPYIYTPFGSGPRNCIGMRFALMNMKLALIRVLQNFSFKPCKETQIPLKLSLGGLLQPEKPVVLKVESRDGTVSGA

[5] = Inhibition of PI3K in human PC3 cells assessed as inhibition AKT phosphorylation after 6 hrs by densitometry; format: cell-based; conditions: PC-3, 6 h
Procedure, shortened: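 PC-3 prostate cancer cells exposed to DMSO, 10 µM […] as positive control, or graded doses of test agent for 6 h. Lysates immunoblotted for Akt phosphorylated at Thr308 and for p-4EBP1. Inhibition assessed by densitometry of the p-Akt blots.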

Sequence of Phosphatidylinositol 4,5-bisphosphate 3-kinase catalytic subunit alpha isoform (P42336 whole entry, canonical isoform): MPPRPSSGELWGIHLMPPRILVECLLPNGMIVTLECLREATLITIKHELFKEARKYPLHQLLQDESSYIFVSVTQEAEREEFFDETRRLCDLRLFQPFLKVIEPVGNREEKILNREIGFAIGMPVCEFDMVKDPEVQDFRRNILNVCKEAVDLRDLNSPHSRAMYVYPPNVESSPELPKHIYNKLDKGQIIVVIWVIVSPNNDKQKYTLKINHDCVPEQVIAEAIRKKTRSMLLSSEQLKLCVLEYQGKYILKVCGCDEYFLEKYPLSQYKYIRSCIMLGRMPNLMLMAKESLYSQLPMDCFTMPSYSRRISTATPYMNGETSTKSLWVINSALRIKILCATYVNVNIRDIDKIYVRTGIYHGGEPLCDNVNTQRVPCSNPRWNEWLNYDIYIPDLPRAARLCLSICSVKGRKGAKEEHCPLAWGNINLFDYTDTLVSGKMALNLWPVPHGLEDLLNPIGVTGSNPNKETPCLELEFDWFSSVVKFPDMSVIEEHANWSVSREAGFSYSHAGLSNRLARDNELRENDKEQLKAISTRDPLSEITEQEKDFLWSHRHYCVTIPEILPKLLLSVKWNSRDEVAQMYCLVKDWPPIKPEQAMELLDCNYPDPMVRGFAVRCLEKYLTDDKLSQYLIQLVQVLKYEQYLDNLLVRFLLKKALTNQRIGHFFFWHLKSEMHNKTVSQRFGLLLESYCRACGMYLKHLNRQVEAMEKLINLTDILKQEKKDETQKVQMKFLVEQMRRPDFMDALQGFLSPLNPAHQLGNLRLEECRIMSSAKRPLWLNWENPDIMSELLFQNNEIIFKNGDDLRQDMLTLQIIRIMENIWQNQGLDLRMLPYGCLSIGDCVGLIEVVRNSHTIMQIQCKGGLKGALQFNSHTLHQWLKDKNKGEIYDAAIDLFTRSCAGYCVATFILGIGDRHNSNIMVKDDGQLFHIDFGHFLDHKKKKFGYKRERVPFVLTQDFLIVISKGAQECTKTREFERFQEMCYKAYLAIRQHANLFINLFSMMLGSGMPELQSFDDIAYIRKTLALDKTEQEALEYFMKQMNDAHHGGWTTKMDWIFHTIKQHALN

SMILES | IC50 [1] [nM] | IC50 (PC-3) [nM] | IC50 (LoVo) [nM] | IC50 [2] [nM] | IC50 [3] [nM] | IC50 (Caco-2) [nM] | solubility [4] [µg/mL] | inhibition at 3 µM (CYP3A4) [%] | IC50 [5] [nM]
COc1ccc2c(c1)c(/C=C1\Oc3cc(O)cc(O)c3C1=O)c(C)n2CCCN1CCN(C)CC1 | 15 | 9500 | 7500 | 153 | 402 | 10000 | 10 (≈ 20.9 µM) | – | –
COc1ccc2c(c1)c(/C=C1\Oc3cc(O)cc(O)c3C1=O)cn2CCCN(C)C | 40 | – | – | 2120 | 2420 | – | 32 (≈ 78.3 µM) | – | –
O=C1/C(=C/c2c[nH]c3ccc(Cl)cc23)Oc2cc(O)cc(O)c21 | – | – | – | – | – | – | 1 (≈ 3.05 µM) | – | –
COc1ccc2c(c1)c(/C=C1\Oc3cc(O)cc(O)c3C1=O)c(C)n2CCCN1CCOCC1 | 8 | 2400 | 4600 | 18 | 76 | 4700 | 1 (≈ 2.15 µM) | 68 | –
COc1ccc2c(c1)c(/C=C1\Oc3cc(O)cc(O)c3C1=O)c(C)n2CCN1CCOCC1 | 11 | 1500 | 2300 | 9 | 155 | 2000 | 6 (≈ 13.3 µM) | 64 | –
COc1ccc2c(c1)c(/C=C1\Oc3cc(O)cc(O)c3C1=O)c(C)n2CCN1CCN(C)CC1 | 5 | 2400 | 2200 | 11 | 473 | 4700 | 30 (≈ 64.7 µM) | – | –
COc1ccc2c(c1)c(/C=C1\Oc3cc(O)cc(O)c3C1=O)c(C)n2CCCN(C)C | – | 2800 | 5700 | 118 | 404 | 9300 | 32 (≈ 75.7 µM) | – | –
COc1ccc2c(c1)c(/C=C1\Oc3cc(O)cc(O)c3C1=O)c(C)n2CCN(C)C | 9 | 1800 | 1700 | 18 | 283 | 2800 | 1 (≈ 2.45 µM) | – | –
COc1ccc2c(c1)c(/C=C1\Oc3cc(O)cc(O)c3C1=O)c(C)n2CCCN1CCN(CCO)CC1 | 6 | 10000 | 10000 | 108 | 109 | 10000 | 36 (≈ 70.9 µM) | – | –
COc1ccc2c(c1)c(/C=C1\Oc3cc(O)cc(O)c3C1=O)cn2CCCN1CCOCC1 | 42 | – | – | 430 | 646 | – | 3 (≈ 6.66 µM) | 42 | –
COc1ccc2c(c1)c(/C=C1\Oc3cc(O)cc(O)c3C1=O)cn2CCCN1CCN(CCO)CC1 | 37 | – | – | 1650 | 1360 | – | 25 (≈ 50.7 µM) | – | –

Next, values leading:

IC50 [1] [nM] | IC50 (PC-3) [nM] | IC50 (LoVo) [nM] | IC50 [2] [nM] | IC50 [3] [nM] | IC50 (Caco-2) [nM] | solubility [4] [µg/mL] | inhibition at 3 µM (CYP3A4) [%] | IC50 [5] [nM] | SMILES
1 | 1900 | 4700 | 1 | 9 | 7500 | 1 (≈ 2.5 µM) | 57 | – | COc1ccc2[nH]c(-c3cccnc3)c(/C=C3\Oc4cc(O)cc(O)c4C3=O)c2c1
6750 | – | – | 9200 | – | – | 14 (≈ 47.7 µM) | – | – | O=C1/C(=C/c2c[nH]c3ccccc23)Oc2cc(O)cc(O)c21
7 | 1300 | 2500 | 4 | 54 | 7200 | 1 (≈ 2.85 µM) | 75 | – | COc1ccc2c(c1)c(/C=C1\Oc3cc(O)cc(O)c3C1=O)c(C)n2C
– | 800 | 1200 | 10 | 11 | 2100 | – | 77 | 385 | COc1ccc2[nH]c(-c3ccccc3)c(/C=C3\Oc4cc(O)cc(O)c4C3=O)c2c1
2670 | – | – | 96 | – | – | 2 (≈ 5.22 µM) | – | – | Cn1c(-c2ccccc2)c(/C=C2\Oc3cc(O)cc(O)c3C2=O)c2ccccc21
– | – | – | – | – | – | 1 (≈ 2.48 µM) | – | – | O=C1/C(=C/c2c(-c3ccc(Cl)cc3)[nH]c3ccccc23)Oc2cc(O)cc(O)c21
– | – | – | – | – | – | 1 (≈ 2.58 µM) | – | – | O=C1/C(=C/c2c(-c3ccc(F)cc3)[nH]c3ccccc23)Oc2cc(O)cc(O)c21
– | – | – | – | – | – | 1 (≈ 2.59 µM) | – | – | Cc1[nH]c2ccc(Br)cc2c1/C=C1\Oc2cc(O)cc(O)c2C1=O
1030 | – | – | 130 | 2780 | – | 1 (≈ 2.71 µM) | – | – | O=C1/C(=C/c2c(-c3ccccc3)[nH]c3ccccc23)Oc2cc(O)cc(O)c21
– | – | – | 800 | – | – | 2 (≈ 6.51 µM) | – | – | Cn1cc(/C=C2\Oc3cc(O)cc(O)c3C2=O)c2ccccc21
3650 | – | – | 22 | – | – | 3 (≈ 8.1 µM) | – | – | O=C1/C(=C/c2c(-c3ccccn3)[nH]c3ccccc23)Oc2cc(O)cc(O)c21
– | – | – | – | – | – | 12 (≈ 37.1 µM) | 58 | – | COc1ccc2[nH]cc(/C=C3\Oc4cc(O)cc(O)c4C3=O)c2c1
106 | – | – | 62 | 587 | – | 1 (≈ 2.96 µM) | – | – | COc1ccc2c(c1)c(/C=C1\Oc3cc(O)cc(O)c3C1=O)cn2C
3 | 4000 | 3600 | 3 | 25 | 9000 | 1 (≈ 2.96 µM) | 79 | – | COc1ccc2[nH]c(C)c(/C=C3\Oc4cc(O)cc(O)c4C3=O)c2c1
– | – | – | – | – | – | 1 (≈ 2.38 µM) | – | – | O=C1/C(=C/c2c(-c3ccc4ccccc4c3)[nH]c3ccccc23)Oc2cc(O)cc(O)c21
